Here are results for 7 molecules from ChEMBL document CHEMBL4316629, “Discovery of 1,3-diphenyl-1H-pyrazole derivatives containing rhodanine-3-alkanoic acid groups as potential PTP1B inhibitors” (Bioorg Med Chem Lett, 2019).

Assay [1] concerns the target T1, Tyrosine-protein phosphatase non-receptor type 2 (Homo sapiens, UniProt P17706).
T1 sequence (P17706 whole entry): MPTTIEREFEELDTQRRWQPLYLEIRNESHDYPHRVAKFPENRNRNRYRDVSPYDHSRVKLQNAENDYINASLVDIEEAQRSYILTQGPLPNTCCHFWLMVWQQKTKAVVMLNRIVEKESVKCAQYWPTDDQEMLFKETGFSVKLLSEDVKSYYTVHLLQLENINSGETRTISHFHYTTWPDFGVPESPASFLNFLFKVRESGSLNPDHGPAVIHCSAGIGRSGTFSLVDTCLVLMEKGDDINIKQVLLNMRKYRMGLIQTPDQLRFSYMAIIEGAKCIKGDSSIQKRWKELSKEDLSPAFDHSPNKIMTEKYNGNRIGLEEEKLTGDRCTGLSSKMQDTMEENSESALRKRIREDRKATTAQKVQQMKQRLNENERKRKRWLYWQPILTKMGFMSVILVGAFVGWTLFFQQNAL
The experiment in a line: Inhibition of TCPTP (unknown origin) using pNPP as substrate.

In assay [2] the target is Receptor-type tyrosine-protein phosphatase F (Homo sapiens) (UniProt P10586). The experiment in a line: Inhibition of LAR (unknown origin) at 20 ug/ml using pNPP as substrate. The procedure, abridged:
(§1)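 Single-point screen at 20 µg/mL of compound against each phosphatase (LAR, SHP-1, SHP-2), with pNPP hydrolysis as the read-out.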

For assay [3], the target named is T2, M-phase inducer phosphatase 2 (Homo sapiens, UniProt P30305).
T2 sequence (P30305 whole entry): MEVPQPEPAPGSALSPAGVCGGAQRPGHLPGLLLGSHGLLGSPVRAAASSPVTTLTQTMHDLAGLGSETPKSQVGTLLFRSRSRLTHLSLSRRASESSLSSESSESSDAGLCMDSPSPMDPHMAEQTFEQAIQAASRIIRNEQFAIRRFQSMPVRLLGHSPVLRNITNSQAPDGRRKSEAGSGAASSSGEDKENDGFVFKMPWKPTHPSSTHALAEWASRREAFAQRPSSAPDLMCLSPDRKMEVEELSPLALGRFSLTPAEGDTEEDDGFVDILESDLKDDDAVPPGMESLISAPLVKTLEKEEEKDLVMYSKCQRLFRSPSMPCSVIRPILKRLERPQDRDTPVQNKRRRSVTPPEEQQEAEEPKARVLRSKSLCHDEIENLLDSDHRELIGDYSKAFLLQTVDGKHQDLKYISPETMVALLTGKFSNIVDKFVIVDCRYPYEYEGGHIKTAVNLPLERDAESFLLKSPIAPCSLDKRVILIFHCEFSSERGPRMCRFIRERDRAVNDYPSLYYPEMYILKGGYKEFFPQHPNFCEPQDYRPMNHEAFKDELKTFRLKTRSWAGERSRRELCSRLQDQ
The assay can be described thus: Inhibition of CDC25B (unknown origin) using pNPP as substrate. The procedure, abridged: (§2)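 Same pNPP-substrate phosphatase assay as for PTP1B, applied for selectivity. Compounds were first screened at 20 μg/mL, then tested over a dose range. IC50 was obtained by regression analysis and reported as mean ± SD of three replications. Oleanolic acid served as the positive control.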

In assay [4] the target is T3, Tyrosine-protein phosphatase non-receptor type 1 (Homo sapiens, UniProt P18031).
T3 sequence (P18031 whole entry): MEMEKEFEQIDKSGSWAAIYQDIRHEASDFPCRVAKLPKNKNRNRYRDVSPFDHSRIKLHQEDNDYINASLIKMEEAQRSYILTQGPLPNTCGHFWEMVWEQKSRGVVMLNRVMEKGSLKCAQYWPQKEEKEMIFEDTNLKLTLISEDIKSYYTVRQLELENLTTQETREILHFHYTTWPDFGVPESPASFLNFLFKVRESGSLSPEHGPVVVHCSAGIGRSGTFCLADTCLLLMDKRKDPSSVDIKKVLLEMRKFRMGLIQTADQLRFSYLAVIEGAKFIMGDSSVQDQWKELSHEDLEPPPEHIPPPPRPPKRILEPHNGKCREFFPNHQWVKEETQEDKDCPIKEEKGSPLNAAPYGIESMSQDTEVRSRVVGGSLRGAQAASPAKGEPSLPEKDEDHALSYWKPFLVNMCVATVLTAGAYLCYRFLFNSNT
The assay can be described thus: Inhibition of PTP1B (unknown origin) using pNPP as substrate.

The target of assay [5] is T4, Tyrosine-protein phosphatase non-receptor type 6 (Homo sapiens, UniProt P29350). The experiment in a line: Inhibition of SHP1 (unknown origin) using pNPP as substrate. The procedure, abridged:
as §2

Assay [6] concerns the target T5, Tyrosine-protein phosphatase non-receptor type 11 (Homo sapiens, UniProt Q06124).
T5 sequence (Q06124 whole entry): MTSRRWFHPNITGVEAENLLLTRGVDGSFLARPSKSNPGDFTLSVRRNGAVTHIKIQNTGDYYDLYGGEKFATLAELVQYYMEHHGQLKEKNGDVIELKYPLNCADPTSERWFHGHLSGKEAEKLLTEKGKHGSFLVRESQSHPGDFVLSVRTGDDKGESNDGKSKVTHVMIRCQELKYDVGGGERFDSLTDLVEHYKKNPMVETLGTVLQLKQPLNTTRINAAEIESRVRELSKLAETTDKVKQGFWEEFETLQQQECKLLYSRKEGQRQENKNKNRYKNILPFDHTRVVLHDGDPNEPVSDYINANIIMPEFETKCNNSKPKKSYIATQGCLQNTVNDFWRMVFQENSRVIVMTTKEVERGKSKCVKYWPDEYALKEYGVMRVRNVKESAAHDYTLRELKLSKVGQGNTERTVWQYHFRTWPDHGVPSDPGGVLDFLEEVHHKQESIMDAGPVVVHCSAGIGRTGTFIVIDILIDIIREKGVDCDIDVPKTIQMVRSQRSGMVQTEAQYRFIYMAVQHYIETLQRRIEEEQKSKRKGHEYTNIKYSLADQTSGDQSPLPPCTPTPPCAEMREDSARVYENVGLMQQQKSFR
The assay can be described thus: Inhibition of SHP2 (unknown origin) using pNPP as substrate. The procedure, abridged: as §2

Assay [7] is filed under the species Homo sapiens. The experiment in a line: Selectivity index, ratio of IC50 for inhibition of TCPTP (unknown origin) using pNPP as substrate to IC50 for inhibition of PTP1B (unknown origin) using pNPP as substrate. The procedure, abridged:
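Both TCPTP and PTP1B IC50 values were measured by the same pNPP hydrolysis assay, derived by regression from triplicate dose-response data. The index is the TCPTP IC50 divided by the PTP1B IC50.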

Assay [8] deals with T4, Tyrosine-protein phosphatase non-receptor type 6. The assay can be described thus: Inhibition of SHP1 (unknown origin) at 20 ug/ml using pNPP as substrate. The procedure, abridged:
as §1

Assay [9] addresses T6, Tyrosine-protein phosphatase non-receptor type 11 (Homo sapiens) (UniProt Q06124).
T6 sequence (whole entry): T5 sequence (Q06124 whole entry)
The experiment in a line: Inhibition of SHP2 (unknown origin) at 20 ug/ml using pNPP as substrate. The procedure, abridged: as §1

Assay [10] has as its target T3, Tyrosine-protein phosphatase non-receptor type 1. The assay can be described thus: Competitive type inhibition of PTP1B (unknown origin) using pNPP as substrate by Lineweaver-Burk plot analysis.
The target in assay [11] is T7, Tyrosine-protein phosphatase non-receptor type 1 (Homo sapiens) (UniProt P18031).
T7 sequence (whole entry): T3 sequence (P18031 whole entry)
The experiment in a line: Time dependent inhibition of PTP1B (unknown origin) using pNPP as substrate.

The target in assay [12] is T7, Tyrosine-protein phosphatase non-receptor type 1 (Homo sapiens). The experiment in a line: Potency index, ratio of IC50 for oleanolic acid to IC50 for test compound for inhibition of PTP1B (unknown origin) using pNPP as substrate. The procedure, abridged: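 Both IC50 values come from dose-response inhibition of PTP1B with pNPP as substrate, fitted by regression (mean ± SD, n = 3). The ratio divides the IC50 of the reference PTP1B inhibitor by that of the test compound.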

In general, IC50 refers to the concentration that inhibits the measured activity by half. Higher therefore signals lower potency. A word on the Ki: it is a measure of affinity in units of concentration, obtained from inhibition or displacement. A lower Ki goes with a stronger hold on the target.

Structures are written as SMILES. Active and inactive are the calls of the source. The calls are words filed in the database; no cut-off is given here.

Receptor-type tyrosine-protein phosphatase F (Homo sapiens), sequence (P10586 whole entry): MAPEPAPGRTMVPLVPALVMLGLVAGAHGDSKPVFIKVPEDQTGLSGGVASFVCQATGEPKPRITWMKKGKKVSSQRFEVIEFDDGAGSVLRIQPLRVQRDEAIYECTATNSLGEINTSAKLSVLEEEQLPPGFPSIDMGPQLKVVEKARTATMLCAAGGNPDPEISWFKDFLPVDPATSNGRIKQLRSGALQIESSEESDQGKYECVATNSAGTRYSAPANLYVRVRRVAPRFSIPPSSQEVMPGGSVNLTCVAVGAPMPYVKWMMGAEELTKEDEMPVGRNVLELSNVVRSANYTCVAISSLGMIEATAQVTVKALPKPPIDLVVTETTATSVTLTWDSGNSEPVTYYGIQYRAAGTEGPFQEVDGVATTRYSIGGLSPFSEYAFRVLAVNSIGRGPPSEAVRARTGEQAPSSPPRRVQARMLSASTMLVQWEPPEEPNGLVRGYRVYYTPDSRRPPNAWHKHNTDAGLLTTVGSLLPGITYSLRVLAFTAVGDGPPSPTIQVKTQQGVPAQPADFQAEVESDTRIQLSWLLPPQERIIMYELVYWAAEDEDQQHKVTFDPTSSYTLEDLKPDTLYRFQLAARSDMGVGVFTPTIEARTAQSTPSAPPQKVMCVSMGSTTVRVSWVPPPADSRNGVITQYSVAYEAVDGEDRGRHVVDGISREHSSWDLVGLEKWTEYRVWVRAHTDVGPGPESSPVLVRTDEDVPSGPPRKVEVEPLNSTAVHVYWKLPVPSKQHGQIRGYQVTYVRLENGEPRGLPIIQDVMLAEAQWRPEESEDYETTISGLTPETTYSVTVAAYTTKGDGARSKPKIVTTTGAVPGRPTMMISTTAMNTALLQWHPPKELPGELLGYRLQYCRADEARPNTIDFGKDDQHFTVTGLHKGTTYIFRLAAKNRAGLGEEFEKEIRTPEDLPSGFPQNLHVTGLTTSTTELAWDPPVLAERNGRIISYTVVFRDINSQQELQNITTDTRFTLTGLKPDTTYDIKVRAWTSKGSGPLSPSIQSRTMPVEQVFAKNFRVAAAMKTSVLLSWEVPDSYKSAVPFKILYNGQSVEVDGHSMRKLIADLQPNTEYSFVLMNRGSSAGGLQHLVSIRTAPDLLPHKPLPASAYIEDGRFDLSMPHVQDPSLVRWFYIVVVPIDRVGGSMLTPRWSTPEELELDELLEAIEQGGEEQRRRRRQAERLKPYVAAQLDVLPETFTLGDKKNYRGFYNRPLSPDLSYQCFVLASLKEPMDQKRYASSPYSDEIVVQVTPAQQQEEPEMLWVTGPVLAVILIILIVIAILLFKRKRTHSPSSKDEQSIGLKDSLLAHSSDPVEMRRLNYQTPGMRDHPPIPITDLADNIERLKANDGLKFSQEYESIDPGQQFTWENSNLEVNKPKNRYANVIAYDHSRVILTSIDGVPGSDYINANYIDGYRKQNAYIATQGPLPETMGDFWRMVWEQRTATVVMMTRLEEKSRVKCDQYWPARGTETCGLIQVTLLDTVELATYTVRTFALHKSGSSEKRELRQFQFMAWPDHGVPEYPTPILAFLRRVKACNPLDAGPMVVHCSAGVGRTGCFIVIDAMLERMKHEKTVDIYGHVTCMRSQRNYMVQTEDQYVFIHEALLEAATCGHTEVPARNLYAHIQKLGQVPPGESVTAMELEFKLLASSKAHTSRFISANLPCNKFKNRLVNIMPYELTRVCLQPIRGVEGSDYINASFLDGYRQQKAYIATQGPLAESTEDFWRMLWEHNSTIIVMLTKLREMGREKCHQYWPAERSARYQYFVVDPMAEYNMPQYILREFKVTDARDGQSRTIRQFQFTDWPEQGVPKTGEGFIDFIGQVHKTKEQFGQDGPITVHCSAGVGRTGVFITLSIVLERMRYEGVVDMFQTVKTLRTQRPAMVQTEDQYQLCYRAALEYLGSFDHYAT
T4 sequence (P29350 whole entry): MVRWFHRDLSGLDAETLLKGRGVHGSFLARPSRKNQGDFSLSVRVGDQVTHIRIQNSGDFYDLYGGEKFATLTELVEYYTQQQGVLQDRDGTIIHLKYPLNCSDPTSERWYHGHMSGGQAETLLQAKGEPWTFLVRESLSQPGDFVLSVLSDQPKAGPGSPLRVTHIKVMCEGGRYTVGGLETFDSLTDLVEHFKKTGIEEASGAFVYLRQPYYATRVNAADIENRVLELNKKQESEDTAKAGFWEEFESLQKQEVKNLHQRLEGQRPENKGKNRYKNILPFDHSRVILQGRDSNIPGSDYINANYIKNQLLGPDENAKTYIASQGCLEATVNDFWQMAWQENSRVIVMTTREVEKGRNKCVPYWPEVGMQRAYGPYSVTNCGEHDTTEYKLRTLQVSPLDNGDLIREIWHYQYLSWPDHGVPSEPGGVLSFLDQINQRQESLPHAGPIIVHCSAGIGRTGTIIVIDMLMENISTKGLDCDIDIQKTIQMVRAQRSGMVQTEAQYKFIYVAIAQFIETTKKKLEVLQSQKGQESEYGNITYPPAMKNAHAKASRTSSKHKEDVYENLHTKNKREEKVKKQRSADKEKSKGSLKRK

On to `O=C(O)[C@@H](Cc1ccccc1)N1C(=O)/C(=C/c2cn(-c3ccccc3)nc2-c2ccc(Cl)cc2Cl)SC1=S`, for which the half-inhibitory concentration (IC50) in [1] was 12.7 µM; in assay [3], 13.7 µM; in assay [4], 3.56 µM; in assay [5], 16.8 µM; in [6] it was 16.7 µM. Also, the inhibition result in assay [2] was “inactive”. For the same molecule, in assay [7], the Ratio IC50 fell in the range of 2 to 9.
Consider `O=C(O)CCCCCN1C(=O)/C(=C/c2cn(-c3ccccc3)nc2-c2ccc(Cl)cc2Cl)SC1=S`, for which the 50% inhibitory concentration (IC50) was 5.63 µM in [1], 10.9 µM in assay [3] and 1.35 µM in assay [4]. Besides, the inhibition result in assay [8], in assay [2] and in assay [9] was “inactive” each time. Moreover, in [7], the Ratio IC50 was in the range of 2 to 9.
For `O=C(O)CN1C(=O)/C(=C/c2cn(-c3ccccc3)nc2-c2ccc3ccccc3c2)SC1=S`, the half-maximal inhibitory concentration (IC50) was 7.91 µM in assay [1]; 11.3 µM in assay [3]; 4.78 µM in assay [4]; 24.5 µM in [5]; 20.9 µM in assay [6]. Also, in [2], the inhibition result was “inactive”. For the same molecule, the Ratio IC50 in assay [7] lay in the range of 2 to 9.
With `O=C(O)CCCN1C(=O)/C(=C/c2cn(-c3ccccc3)nc2-c2ccc(Cl)cc2Cl)SC1=S`, the IC50 in assay [1] came out at 9.18 µM; in assay [3], 13.8 µM; in [4] it was 3.66 µM. For the same molecule, the inhibition result in assay [8], in assay [2] and in [9] was “inactive” in each case. Further, the Ratio IC50 in assay [7] was in the range of 2 to 9.
On to `O=C(O)CCN1C(=O)/C(=C/c2cn(-c3ccccc3)nc2-c2ccc(Cl)cc2Cl)SC1=S`, for which the figures for the IC50 in assay [1], in [3] and in assay [4] were 14 µM, 17.1 µM and 7.93 µM, respectively. The inhibition result in assay [8], in assay [2] and in assay [9] was “inactive” each time. The Ratio IC50 in [7] is 2 to 9.
As for `O=C(O)CCCCN1C(=O)/C(=C/c2cn(-c3ccccc3)nc2-c2ccc(Cl)cc2Cl)SC1=S`, the half-inhibitory concentration (IC50) in assay [1] worked out at 5.77 µM; in assay [3] it was 28.1 µM; in [4], 0.67 µM. Besides, the inhibition entry in assay [8], in assay [2] and in assay [9] was “inactive” throughout. The molecule further yielded an inhibition constant (Ki) in assay [10] of 0.31 µM. For the same molecule, the TDI result in assay [11] was “inactive”. The Ratio IC50 in [12] is 2.5; in [7], 2 to 9.
Regarding `O=C(O)[C@@H](Cc1ccccc1)N1C(=O)/C(=C/c2cn(-c3ccccc3)nc2-c2ccc3ccccc3c2)SC1=S`, the IC50 stood at 4.61 µM in assay [1], 6.12 µM in [3] and 1.81 µM in assay [4]. For the same molecule, the inhibition entry in assay [8], in assay [2] and in assay [9] was “inactive” each time. Moreover, the Ki in assay [10] was 0.7 µM. The TDI result in assay [11] was “inactive”. In addition, the Ratio IC50 in assay [7] fell in the range of 2 to 9.
